Calls of active or inactive are those of the source. The calls are words filed in the database; no cut-off is given here.
Legend:
[1] = target: T1, Histone-lysine N-methyltransferase EHMT2 (Homo sapiens) (UniProt Q96KQ7); test: Inhibition of G9a in human MCF7 cells assessed as decrease in […] levels at 0.3 to 3 uM after 72 hrs by Western blot analysis; assay type: cell-based; details: dose 0.3-3 µM
T1 sequence (whole entry): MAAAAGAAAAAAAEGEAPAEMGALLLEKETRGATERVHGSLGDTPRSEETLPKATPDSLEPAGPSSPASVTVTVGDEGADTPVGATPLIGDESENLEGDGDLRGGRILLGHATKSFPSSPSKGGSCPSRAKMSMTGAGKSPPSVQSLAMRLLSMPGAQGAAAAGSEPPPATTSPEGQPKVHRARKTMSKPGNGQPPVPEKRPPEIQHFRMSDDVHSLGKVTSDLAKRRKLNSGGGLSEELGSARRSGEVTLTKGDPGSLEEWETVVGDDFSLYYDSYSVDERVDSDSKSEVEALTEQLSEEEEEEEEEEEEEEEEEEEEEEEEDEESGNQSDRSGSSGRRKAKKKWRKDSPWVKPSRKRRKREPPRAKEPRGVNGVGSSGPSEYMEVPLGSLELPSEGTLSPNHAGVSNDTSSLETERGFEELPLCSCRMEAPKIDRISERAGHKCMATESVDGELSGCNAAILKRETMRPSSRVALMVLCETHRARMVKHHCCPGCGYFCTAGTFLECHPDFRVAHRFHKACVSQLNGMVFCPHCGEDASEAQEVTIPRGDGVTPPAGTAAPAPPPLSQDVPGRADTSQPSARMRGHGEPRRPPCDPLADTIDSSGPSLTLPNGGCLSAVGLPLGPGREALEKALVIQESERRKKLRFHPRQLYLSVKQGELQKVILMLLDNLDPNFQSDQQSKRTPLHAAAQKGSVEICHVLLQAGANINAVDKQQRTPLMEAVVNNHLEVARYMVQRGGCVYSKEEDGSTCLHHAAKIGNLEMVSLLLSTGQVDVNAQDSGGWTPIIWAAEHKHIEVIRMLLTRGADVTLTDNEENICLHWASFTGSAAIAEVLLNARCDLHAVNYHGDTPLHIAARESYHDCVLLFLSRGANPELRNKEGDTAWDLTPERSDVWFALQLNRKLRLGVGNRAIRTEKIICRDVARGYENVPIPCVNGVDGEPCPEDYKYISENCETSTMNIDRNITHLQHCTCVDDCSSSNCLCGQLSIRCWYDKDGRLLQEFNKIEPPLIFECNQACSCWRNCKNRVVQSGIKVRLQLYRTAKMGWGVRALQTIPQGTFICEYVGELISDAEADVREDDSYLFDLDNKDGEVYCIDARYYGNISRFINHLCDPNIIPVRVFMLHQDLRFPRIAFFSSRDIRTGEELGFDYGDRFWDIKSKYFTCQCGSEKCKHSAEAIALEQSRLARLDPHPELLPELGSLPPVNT

MOLT-16 [2] = test: Antiproliferative activity against human MOLT-16 cells at EC50 after 5 days by Cell-Titer-Glo assay; assay type: functional, cell-based; details: time 5.0 day
Method in brief: (§1)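 ATCC tumor lines were grown in their recommended media with 10% FBS and STR-authenticated. Cells were exposed to compound for the stated number of days. Viable cells were read by CellTiter-Glo endpoint. Inhibition was the ratio of treated to untreated wells, with cell-free wells set as 100% inhibition. The EC50 was taken from the dose response.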

[3] = target: T1, Histone-lysine N-methyltransferase EHMT2 (Homo sapiens); test: Inhibition of G9a in human MOLT-16 cells assessed as decrease in […] levels after 72 hrs by Western blot analysis; assay type: cell-based
Method in brief: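 MOLT-16 T-ALL cells treated 3 days with compound over a concentration range and lysed. Lysates normalized and immunoblotted for H3K9me2, total H3 and G9a.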

MOLT-16 [4] = test: Antiproliferative against human MOLT-16 cells after 5 days by Cell-Titer Glo assay; assay type: functional, cell-based; details: MOLT-16, 120 h; method in brief: as §1
THP-1 = test: Antiproliferative against human THP-1 cells after 5 days by Cell-Titer Glo assay; assay type: functional, cell-based; details: THP-1, 120 h; method in brief: as §1
OPM-2 = test: Antiproliferative against human OPM-2 cells after 5 days by Cell-Titer Glo assay; assay type: functional, cell-based; details: OPM-2, 120 h; method in brief: as §1
L-363 = test: Antiproliferative against human L-363 cells after 5 days by Cell-Titer Glo assay; assay type: functional, cell-based; details: L-363, 120 h; method in brief: as §1
Kasumi 1 = test: Antiproliferative against human Kasumi-1 cells after 5 days by Cell-Titer Glo assay; assay type: functional, cell-based; details: Kasumi 1, 120 h; method in brief: as §1
HL-60 = test: Antiproliferative against human HL-60 cells after 5 days by Cell-Titer Glo assay; assay type: functional, cell-based; details: HL-60, 120 h; method in brief: as §1
MV4-11 = test: Antiproliferative against human MV4-11 cells after 5 days by Cell-Titer Glo assay; assay type: functional, cell-based; details: MV4-11, 120 h; method in brief: as §1
CWR22R = test: Antiproliferative against human 22RV1 cells after 5 days by Cell-Titer Glo assay; assay type: functional, cell-based; details: 22Rv1, 120 h; method in brief: as §1
HT-1080 = test: Antiproliferative against human HT-1080 cells after 5 days by Cell-Titer Glo assay; assay type: functional, cell-based; details: HT-1080, 120 h; method in brief: as §1
DU-145 = test: Antiproliferative against human DU-145 cells after 5 days by Cell-Titer Glo assay; assay type: functional, cell-based; details: DU-145, 120 h; method in brief: as §1
LNCaP = test: Antiproliferative against human LNCaP cells after 5 days by Cell-Titer Glo assay; assay type: functional, cell-based; details: 120 h; method in brief: as §1
SK-BR-3 = test: Antiproliferative against human SK-BR-3 cells after 5 days by Cell-Titer Glo assay; assay type: functional, cell-based; details: SK-BR-3, 120 h; method in brief: as §1
Calu-1 = test: Antiproliferative against human Calu-1 cells after 5 days by Cell-Titer Glo assay; assay type: functional, cell-based; details: Calu-1, 120 h; method in brief: as §1
Calu-6 = test: Antiproliferative against human Calu-6 cells after 5 days by Cell-Titer Glo assay; assay type: functional, cell-based; details: Calu-6, 120 h; method in brief: as §1
NCI-H358 = test: Antiproliferative against human NCI-H358 cells after 5 days by Cell-Titer Glo assay; assay type: functional, cell-based; details: NCI-H358, 120 h; method in brief: as §1
NCI-H441 = test: Antiproliferative against human NCI-H441 cells after 5 days by Cell-Titer Glo assay; assay type: functional, cell-based; details: NCI-H441, 120 h; method in brief: as §1
PA-1 = test: Antiproliferative against human PA-1 cells after 7 days by Cell-Titer Glo assay; assay type: functional, cell-based; details: PA-1, 168 h; method in brief: as §1
G-401 = test: Antiproliferative against human G-401 cells after 7 days by Cell-Titer Glo assay; assay type: functional, cell-based; details: G-401, 168 h; method in brief: as §1
ZR-75-30 = test: Antiproliferative against human ZR-75-30 cells after 7 days by Cell-Titer Glo assay; assay type: functional, cell-based; details: ZR-75-30, 168 h; method in brief: as §1
U2OS = test: Antiproliferative against human U2OS cells after 7 days by Cell-Titer Glo assay; assay type: functional, cell-based; details: 168 h; method in brief: as §1
Daoy = test: Antiproliferative against human Daoy cells after 7 days by Cell-Titer Glo assay; assay type: functional, cell-based; details: 168 h; method in brief: as §1
[5] = Antiproliferative against human TC71 cells after 7 days by Cell-Titer Glo assay; assay type: functional, cell-based; details: TC-71, 168 h; method in brief: as §1
IMR-32 = test: Antiproliferative against human IMR-32 cells after 7 days by Cell-Titer Glo assay; assay type: functional, cell-based; details: IMR-32, 168 h; method in brief: as §1
[6] = Antiproliferative against human tsA201 cells after 7 days by Cell-Titer Glo assay; assay type: functional, cell-based; details: tsA201, 168 h; method in brief: as §1

| SMILES | inhibition [1] | Activity (MOLT-16 [2]) | inhibition [3] | EC50 (MOLT-16 [4]) [µM] | EC50 (THP-1) [µM] | EC50 (OPM-2) [µM] | EC50 (L-363) [µM] | EC50 (Kasumi 1) [µM] | EC50 (HL-60) [µM] | EC50 (MV4-11) [µM] | EC50 (CWR22R) [µM] | EC50 (HT-1080) [µM] | EC50 (DU-145) [µM] | EC50 (LNCaP) [µM] | EC50 (SK-BR-3) [µM] | EC50 (Calu-1) [µM] | EC50 (Calu-6) [µM] | EC50 (NCI-H358) [µM] | EC50 (NCI-H441) [µM] | EC50 (PA-1) [µM] | also measured |
| --- | --- | --- | --- | --- | --- | --- | --- | --- | --- | --- | --- | --- | --- | --- | --- | --- | --- | --- | --- | --- | --- |
| COc1cc2c(NC3CCN(C(C)C)CC3)nc(C3CCCCC3)nc2cc1OCCCN1CCCC1 | Active | Active | Active | 0.2 | 4.9 | 5.6 | 3.9 | 1.1 | 6.5 | 1.7 | 0.2 | 0.5 | 0.7 | 0.3 | 0.6 | 1.3 | 1.5 | 4.3 | 8.7 | 0.2 | EC50 (G-401): 0.4 µM; EC50 (ZR-75-30): 1.2 µM; EC50 (U2OS): 0.5 µM; EC50 (Daoy): 0.1 µM; EC50 [5]: 0.6 µM; EC50 (IMR-32): > 10 µM; EC50 [6]: > 10 µM |
| COc1cc2c(cc1OCCCN1CCCC1)N=C(N)C21CCC1 | Active | inactive | Active | > 10 | > 10 | > 10 | > 10 | > 10 | > 10 | > 10 | > 10 | > 10 | > 10 | > 10 | > 10 | > 10 | > 10 | > 10 | > 10 | > 10 | EC50 (G-401): > 10 µM; EC50 (ZR-75-30): > 10 µM; EC50 (U2OS): > 10 µM; EC50 (Daoy): > 10 µM; EC50 [5]: > 10 µM; EC50 (IMR-32): > 10 µM; EC50 [6]: > 10 µM |
